# Paper PMC4733660 (Organic & biomolecular chemistry, 2010)
# Read-outs that look alike come from different tables or passages of the source.
# Key:
# Format in all cases: biochemical
# [1] = molecular target: T1, JMJD2E (Homo sapiens, UniProt B2RXH2); assay: FDH-coupled spectrophotometric turnover assay of JMJD2E; conditions: for JMJD2E Residual Activity (%): enzyme concentration 400 nM, 200 μM compound concentration
# T1 sequence (B2RXH2 1-506): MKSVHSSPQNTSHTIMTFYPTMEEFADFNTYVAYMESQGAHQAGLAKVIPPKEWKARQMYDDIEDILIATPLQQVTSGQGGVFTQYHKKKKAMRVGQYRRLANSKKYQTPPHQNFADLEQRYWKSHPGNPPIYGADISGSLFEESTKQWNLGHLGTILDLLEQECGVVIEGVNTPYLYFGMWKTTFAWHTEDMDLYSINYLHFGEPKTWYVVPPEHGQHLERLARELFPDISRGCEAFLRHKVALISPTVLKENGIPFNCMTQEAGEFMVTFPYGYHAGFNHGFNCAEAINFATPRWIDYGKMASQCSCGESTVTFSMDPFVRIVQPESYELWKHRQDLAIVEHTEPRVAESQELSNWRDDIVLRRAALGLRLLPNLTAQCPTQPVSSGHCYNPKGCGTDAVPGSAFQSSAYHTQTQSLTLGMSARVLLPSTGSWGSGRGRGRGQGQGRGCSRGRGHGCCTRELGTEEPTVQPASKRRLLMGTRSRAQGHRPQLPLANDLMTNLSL
# [2] = molecular target: PHD2 (Homo sapiens, UniProt Q9GZT9); assay: PHD2 fluorescence-based; conditions: for PHD2 Residual Activity (%): HTRF-based assay, enzyme concentration 20 nM, 400 μM compound concentration; for PHD2 inhibition (in words): 400 μM inhibitor concentration
# Sequence of PHD2 (Q9GZT9 whole entry): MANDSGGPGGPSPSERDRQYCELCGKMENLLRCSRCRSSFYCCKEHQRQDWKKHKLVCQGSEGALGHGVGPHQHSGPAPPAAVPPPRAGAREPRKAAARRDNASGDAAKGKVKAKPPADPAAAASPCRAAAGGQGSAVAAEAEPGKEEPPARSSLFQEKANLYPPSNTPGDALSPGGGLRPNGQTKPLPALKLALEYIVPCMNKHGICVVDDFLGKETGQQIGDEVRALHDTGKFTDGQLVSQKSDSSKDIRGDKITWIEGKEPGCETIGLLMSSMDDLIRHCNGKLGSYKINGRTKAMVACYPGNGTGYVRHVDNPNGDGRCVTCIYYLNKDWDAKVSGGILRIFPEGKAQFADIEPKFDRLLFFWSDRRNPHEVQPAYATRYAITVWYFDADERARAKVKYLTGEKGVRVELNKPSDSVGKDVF
# [3] = molecular target: T2, formaldehyde dehydrogenase (FDH) (Pseudomonas putida, UniProt P46154); assay: FDH counterscreen, spectrophotometric assay; conditions: enzyme concentration 50 μM, 200 μM compound concentration
# T2 sequence (P46154 1-399): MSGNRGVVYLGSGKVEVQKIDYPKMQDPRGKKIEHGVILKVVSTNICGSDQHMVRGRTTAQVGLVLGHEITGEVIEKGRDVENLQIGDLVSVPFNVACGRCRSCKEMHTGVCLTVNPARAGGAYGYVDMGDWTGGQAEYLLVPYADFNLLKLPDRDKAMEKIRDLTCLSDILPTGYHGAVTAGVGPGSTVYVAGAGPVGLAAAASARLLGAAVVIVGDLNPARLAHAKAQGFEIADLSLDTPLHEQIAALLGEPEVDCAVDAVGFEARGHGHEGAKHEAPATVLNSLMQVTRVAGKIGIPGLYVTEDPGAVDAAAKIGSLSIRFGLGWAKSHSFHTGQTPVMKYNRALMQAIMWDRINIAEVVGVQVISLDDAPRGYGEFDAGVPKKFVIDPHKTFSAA
# Outline: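 Counterscreen run on the coupling enzyme alone to exclude false JMJD2E hits from FDH inhibition. FDH turnover of formaldehyde with NAD+ followed spectrophotometrically. Enzyme 50 μM; test compound at 200 μM; activity expressed as residual % of uninhibited FDH.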
JMJD2E inhibition (in words) ([1]; FDH-coupled assay),"IC50 ([1]; read-out: JMJD2E IC50, FDH-coupled assay) [µM]",PHD2 Residual Activity (%) [2] [%],JMJD2E Residual Activity (%) ([1]; FDH-coupled assay),FDH Residual Activity (%) [3] [%],PHD2 inhibition (in words) [2],IC50 [1] [µM],SMILES
highly active,~0.1,23,,,,,"Nc1c(C(=O)O)ccnc1C(=O)O [Compound 50, 3-amino-2,4-PDCA]"
potent,,100,0,83,do not inhibit PHD2,,"O=C(O)c1ccnc(C(=O)O)c1Nc1ccccc1 [Compound 37, 3-(Phenylamino)pyridine-2,4-dicarboxylic acid]"
,,100,84,100,,,"O=C(O)c1ccnc(C(=O)O)c1-c1ccccc1 [Compound 34, 3-Phenylpyridine-2,4-dicarboxylic acid]"
inactive,,88,48,91,inactive,,"O=C(O)c1ccnc(C(=O)O)c1Oc1ccccc1 [Compound 36, 3-Phenoxypyridine-2,4-dicarboxylic acid]"
some recovery of inhibitory potency,,85,25,87,,66,"O=C(O)c1ccnc(C(=O)O)c1/C=C/c1ccccc1 [Compound 35, (E)-3-Styrylpyridine-2,4-dicarboxylic acid]"
,,22,0,100,,,"O=C(O)c1ccnc(C(=O)O)c1 [Compound 5, 2,4-pyridine dicarboxylic acid, reference compound]"
